Source: ChEMBL document CHEMBL1671748, “Subinhibitory concentrations of protein synthesis-inhibiting antibiotics promote increased expression of the agr virulence regulator and production of phenol-soluble modulin cytolysins in community-associated methicillin-resistant Staphylococcus aureus” (2010)
Converted amounts (≈) assume the structure as drawn. The source made the active and inactive calls. No cut-off for these calls is given here.

What was measured:
Staphylococcus aureus [1] = experiment: Decrease in PSMbeta1 levels in Staphylococcus aureus Sanger 252 at subinhibitory concentrations after 24 hrs by RP-HPLC/ESI- MS; assay type: functional, organism-based
In short: (§1)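 Antibiotic was added at inoculation (1:100 from preculture) into tryptic soy broth, with an antibiotic-free control, and shaken at 200 rpm for 24 h. Sub-inhibitory levels started at 1/10 of published MICs and were adjusted to give minimal growth effect, with growth tracked by OD600. PSMs in culture filtrates were quantified in triplicate by RP-HPLC/ESI-MS and reported as mean ± SD.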

Staphylococcus aureus [2] = experiment: Decrease in delta toxin levels in Staphylococcus aureus USA300 at subinhibitory concentrations after 24 hrs by RP-HPLC/ESI- MS; assay type: functional, organism-based
In short: (§2)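 Antibiotic at a subinhibitory concentration was added at inoculation (1:100 from precultures) into 1 ml tryptic soy broth and shaken 24 h at 200 rpm. Peptides in culture filtrates were quantified by RP-HPLC/ESI-MS in triplicate. Each concentration started at 1/10 of the published MIC and was adjusted to give minimal growth effect, judged by OD600.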

Staphylococcus aureus [3] = experiment: Decrease in PSMbeta1 levels in Staphylococcus aureus USA300 at subinhibitory concentration after 24 hrs by RP-HPLC/ESI-MS; assay type: functional, organism-based; in short: as §1
Staphylococcus aureus [4] = experiment: Decrease in delta toxin levels in Staphylococcus aureus Sanger 252 at subinhibitory concentrations after 24 hrs by RP-HPLC/ESI- MS; assay type: functional, organism-based; in short: as §2
Staphylococcus aureus [5] = experiment: Antimicrobial activity against community-associated methicillin-resistant Staphylococcus aureus USA300; assay type: functional
Staphylococcus aureus [6] = experiment: Antimicrobial activity against community-associated methicillin-resistant Staphylococcus aureus Sanger 252; assay type: functional
[7] = target: T1, Accessory gene regulator protein A (Staphylococcus aureus) (UniProt P0A0I7); experiment: Activity of Quorum sensing agr in community-associated methicillin-resistant Staphylococcus aureus USA300 assessed as PSMalpha expression after 8 hrs by qRT-PCR
T1 sequence (whole entry): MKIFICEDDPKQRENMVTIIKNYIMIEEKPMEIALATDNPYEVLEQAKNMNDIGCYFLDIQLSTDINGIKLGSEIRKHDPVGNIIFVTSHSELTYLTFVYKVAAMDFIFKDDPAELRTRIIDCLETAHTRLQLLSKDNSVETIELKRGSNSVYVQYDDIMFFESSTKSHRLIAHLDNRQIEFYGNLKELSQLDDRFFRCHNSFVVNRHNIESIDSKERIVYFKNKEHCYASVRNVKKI
In short: (§3)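 LAC (USA300) was grown 8 h in shaken 125-ml flasks with antibiotic at a subinhibitory concentration. psmα and psmβ transcripts were quantified by qRT-PCR, with gyrB transcript as control, in parallel with RNAIII as the agr read-out. Run in triplicate; means ± SD.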

Staphylococcus aureus [8] = experiment: Increase in PSMalpha levels in Staphylococcus aureus USA300 at subinhibitory concentrations after 24 hrs by RP-HPLC/ESI- MS; assay type: functional, organism-based; in short: as §1
[9] = target: T1, Accessory gene regulator protein A (Staphylococcus aureus); experiment: Activity of Quorum sensing agr in community-associated methicillin-resistant Staphylococcus aureus USA300 assessed as PSMbeta expression after 8 hrs by qRT-PCR; in short: as §3
Staphylococcus aureus [10] = experiment: Decrease in PSMalpha levels in Staphylococcus aureus Sanger 252 at subinhibitory concentrations after 24 hrs by RP-HPLC/ESI- MS; assay type: functional, organism-based; in short: as §1
Staphylococcus aureus [11] = experiment: Decrease in PSMalpha levels in Staphylococcus aureus USA300 at subinhibitory concentration after 24 hrs by RP-HPLC/ESI-MS; assay type: functional, organism-based; in short: as §2
Staphylococcus aureus [12] = experiment: Increase in PSMalpha levels in Staphylococcus aureus Sanger 252 at subinhibitory concentrations after 24 hrs by RP-HPLC/ESI- MS; assay type: functional, organism-based; in short: as §2

SMILES | Activity (Staphylococcus aureus [1]) | Activity (Staphylococcus aureus [2]) | Activity (Staphylococcus aureus [3]) | Activity (Staphylococcus aureus [4]) | MIC (Staphylococcus aureus [5]) | MIC (Staphylococcus aureus [6]) | Activity [7] | Activity (Staphylococcus aureus [8]) | Activity [9] | Activity (Staphylococcus aureus [10]) | Activity (Staphylococcus aureus [11]) | Activity (Staphylococcus aureus [12])
CN[C@H](CC(C)C)C(=O)N[C@H]1C(=O)N[C@@H](CC(N)=O)C(=O)N[C@H]2C(=O)N[C@H]3C(=O)N[C@H](C(=O)N[C@H](C(=O)O)c4cc(O)cc(O)c4-c4cc3ccc4O)[C@H](O)c3ccc(c(Cl)c3)Oc3cc2cc(c3O[C@@H]2O[C@H](CO)[C@@H](O)[C@H](O)[C@H]2O[C@H]2C[C@](C)(N)[C@H](O)[C@H](C)O2)Oc2ccc(cc2Cl)[C@H]1O | Active | inactive | Active | inactive |  |  |  |  |  |  |  | 
O=C(O)c1cn(C2CC2)c2cc(N3CCNCC3)c(F)cc2c1=O [CIPROFLOXACIN] | Active | inactive | Active | inactive | 2 µg/mL (≈ 6.04 µM) | > 16 µg/mL |  |  |  |  |  | 
CCC[C@@H]1C[C@@H](C(=O)N[C@@H]([C@H]2O[C@H](SC)[C@H](O)[C@@H](O)[C@H]2O)[C@H](C)Cl)N(C)C1 [CLINDAMYCIN] | Active | inactive | Active | inactive | 0.12 µg/mL (≈ 0.282 µM) | > 4 µg/mL | Active | Active | Active |  |  | 
CC[C@H]1OC(=O)[C@H](C)[C@@H](O[C@H]2C[C@@](C)(OC)[C@@H](O)[C@H](C)O2)[C@H](C)[C@@H](O[C@@H]2O[C@H](C)C[C@H](N(C)C)[C@H]2O)[C@](C)(O)C[C@@H](C)C(=O)[C@H](C)[C@@H](O)[C@]1(C)O [ERYTHROMYCIN] | Active | inactive | Active | inactive | > 8 µg/mL | > 8 µg/mL |  | Active |  |  |  | 
CC(=O)NC[C@H]1CN(c2ccc(N3CCOCC3)c(F)c2)C(=O)O1 [LINEZOLID] | Active | inactive | Active | inactive |  | 1 µg/mL (≈ 2.96 µM) |  | Active |  |  |  | 
C/C(=C\C(=O)OCCCCCCCCC(=O)O)C[C@@H]1OC[C@H](C[C@@H]2O[C@H]2[C@@H](C)[C@H](C)O)[C@@H](O)[C@H]1O [MUPIROCIN] | Active | inactive | Active | Active | 0.12 µg/mL (≈ 0.24 µM) | 0.25 µg/mL (≈ 0.499 µM) |  |  |  | Active | inactive | 
Cc1onc(-c2ccccc2)c1C(=O)N[C@@H]1C(=O)N2[C@@H]1SC(C)(C)[C@@H]2C(=O)O [OXACILLIN] | Active | Active | Active | inactive | > 16 µg/mL | > 16 µg/mL | inactive |  | inactive |  | Active | inactive
CO[C@H]1/C=C/O[C@@]2(C)Oc3c(C)c(O)c4c(O)c(c(/C=N/N5CCN(C)CC5)c(O)c4c3C2=O)NC(=O)/C(C)=C\C=C\[C@H](C)[C@H](O)[C@@H](C)[C@@H](O)[C@@H](C)[C@H](OC(C)=O)[C@@H]1C [RIFAMPIN] | Active | inactive | Active | inactive | 0.004 µg/mL (≈ 0.00486 µM) | 0.004 µg/mL (≈ 0.00486 µM) |  |  |  |  |  | 
Cc1cc(NS(=O)(=O)c2ccc(N)cc2)no1 [SULFAMETHOXAZOLE] |  |  |  |  | 4.75 µg/mL (≈ 18.8 µM) | 4.75 µg/mL (≈ 18.8 µM) |  |  |  |  |  | 
CN(C)[C@@H]1C(O)=C(C(N)=O)C(=O)[C@@]2(O)C(O)=C3C(=O)c4c(O)cccc4[C@@](C)(O)[C@H]3C[C@@H]12 [TETRACYCLINE] | Active | inactive | Active | inactive | 1 µg/mL (≈ 2.25 µM) | 1 µg/mL (≈ 2.25 µM) | Active | Active | Active |  |  | 
COc1cc(Cc2cnc(N)nc2N)cc(OC)c1OC [TRIMETHOPRIM] |  |  |  |  | 0.25 µg/mL (≈ 0.861 µM) | 0.25 µg/mL (≈ 0.861 µM) |  |  |  |  |  | 
